In ChEMBL document CHEMBL4007470, “Discovery of a 2'-fluoro-2'-C-methyl C-nucleotide HCV polymerase inhibitor and a phosphoramidate prodrug with favorable properties” (Bioorg Med Chem Lett, 2017):

Key:
Rattus norvegicus [1] = experiment: Toxicity in rat at 1000 mg/kg/day for 28 days; format: organism-based; settings: in vivo, 672 h
Hepatitis C virus [2] = experiment: Antiviral activity against HCV genotype 1a infected in human HuH7 cells by luciferase reporter gene assay; format: functional, cell-based, Hepacivirus hominis, subtype 1a
Plasma = experiment: Half life in human plasma at 2 uM by LC-MS/MS analysis; format: ADME, cell-free; settings: 2 µM
How it was run: (§1)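 Compound at 2 μM incubated in plasma at 37 °C for up to 4 h. Aliquots quenched with 9 volumes of acetonitrile containing internal standard, then centrifuged. Supernatant analysed by LC-MS/MS.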

Rhesus monkey = experiment: Toxicity in monkey at 30 mg/kg/day for 28 days; format: organism-based, Macaca mulatta; settings: in vivo, 672 h
[3] = Hepatic extraction in hamster liver S9 fractions at 2 uM by LC-MS/MS analysis; format: ADME; settings: cricetinae, s9, 2 µM; 2 µM
How it was run: (§2)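 Compound at 2 μM incubated with S9 fractions at 37 °C for 90 min with NADPH and UDPGA. Quenched with aqueous acetonitrile/methanol containing internal standard and analysed by LC-MS/MS. Half-life from an exponential fit assuming first-order kinetics. Hepatic extraction predicted from half-life using the well-stirred model.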

Liver = experiment: Hepatic extraction in human liver S9 fractions at 2 uM by LC-MS/MS analysis; format: ADME; settings: s9, 2 µM, 2 µM; how it was run: as §2
[4] = Permeability of the compound from basolateral to apical side in human Caco2 cells at 10 uM; format: ADME, cell-based, Caco-2; settings: caco-2, 10 µM, 10 µM
How it was run: (§3)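 Caco-2 permeability at 10 μM compound, measured in apical-to-basolateral and basolateral-to-apical directions.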

[5] = Half life in hamster intestinal S9 fractions at 2 uM by LC-MS/MS analysis; format: ADME, Intestine; settings: cricetinae, s9, 2 µM; 2 µM
[6] = Half life in hamster plasma at 2 uM by LC-MS/MS analysis; format: ADME, cell-free; settings: cricetinae, 2 µM; how it was run: as §1
Hepatitis C virus [7] = experiment: Antiviral activity against HCV genotype 1b infected in human HuH7 cells by luciferase reporter gene assay; format: functional, cell-based, Hepacivirus hominis
How it was run: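 Luciferase-reporter genotype 1b subgenomic replicon in Huh-7 cells; EC50 is concentration giving 50% inhibition. Values are averages of at least three repeats.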

[8] = Permeability of the compound from apical to basolateral side in human Caco2 cells at 10 uM; format: ADME, cell-based, Caco-2; settings: caco-2, 10 µM, 10 µM; how it was run: as §3
Rattus norvegicus [9] = species on record: Rattus norvegicus; experiment: Toxicity in rat assessed as vacuolization in brain treated for 28 days by histopathology; settings: in vivo, 672 h
Hepatitis C virus [10] = experiment: Antiviral activity against HCV genotype 4a infected in human HuH7 cells by luciferase reporter gene assay; format: functional, cell-based, Hepacivirus hominis

EC50 (Hepatitis C virus [2]): 800 nM
t1/2 (Plasma): 9.1 h
ERH [3]: 90%
ERH (Liver): 76%
permeability [4]: 9.3 ×10⁻⁶ cm/s
t1/2 [5]: 1.65 h
t1/2 [6]: 3.63 h
EC50 (Hepatitis C virus [7]): 3000 nM
permeability [8]: 1.7 ×10⁻⁶ cm/s
EC50 (Hepatitis C virus [10]): 440 nM
SMILES: CC(C)OC(=O)C1(NP(=O)(OC[C@H]2O[C@@H](c3cnc4c(N)ncnn34)[C@](C)(F)[C@@H]2O)Oc2ccccc2)CCC1 (stereo in doubt; 53)
Activity (Rattus norvegicus [1]): Non-Toxic
Activity (Rhesus monkey): Non-Toxic
Activity (Rattus norvegicus [9]): Dose-dependent effect
